In the library only some 2.9% were active in any assay of this set; here they are far more common.
Apaf1 inhib – inhibitors of human Apaf-1 apoptosome | inhibition, % at 20 µM | AID 489030 | reconstituted apoptosome caspase-3 activity, DEVD-Rh110 fluorescence | 330,000 tested, 0.71% active | O14727; active = inhibition of at least 40% at 20 µM;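 note: plate controls were DMSO wells for no effect and DEVD-CHO caspase inhibitor wells for full effect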
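Material: reconstituted apoptosome with Apaf-1, cytochrome c, caspase-9, procaspase-3, dATP. Technique: Rh110 fluorescence intensity. Buffer or medium: pH 7.5 Hepes buffer with CHAPS, BSA, DTT. Times: 30 min plus 50 min, RT.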
SENP7 inh – inhibitors of human SENP7 protease; Q9BQF6; recombinant SENP7, Z-RLRGG-aminoluciferin luminescence, 40 min; inhibition, % at 5 µM; 330,000 tested, 1.5% active; AID 434973;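 active = inhibition above about 50% at the single test dose, limit read from the data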;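 note: plate controls were DMSO with enzyme for no effect and no enzyme buffer wells for full effect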
SENP8 block-1 – inhibitors of human SENP8 protease; recombinant SENP8, Nedd8 substrate fluorescence; 360,000 tested, 0.64% active; inhibition, % at 20 µM; in the data active = inhibition mostly above about 40%, no sharp cut-off; inactive = mostly below about 27%
SENP1 FRET inh – inhibitors of human SENP1 SUMO protease catalytic domain; Q9P0U3; recombinant SENP1 catalytic domain, CyPet-SUMO1-YPet FRET cleavage; inhibition, % at 10 µM; 360,000 tested, 0.21% active;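 active = inhibition at least 30% at 10 µM, raw YFP signal under a set limit, fluorescence ratio 0.5 to 1.5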;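 note: 0% = enzyme with DMSO and 100% = no enzyme wells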
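Assay system: hSENP1 catalytic domain, recombinant. Amount: SENP1 enzyme, 20 pM final. Schedule: 50 min reaction, RT, dark. Technique: FRET, CFP and YFP emission. Control set: no-enzyme wells low, DMSO-plus-enzyme wells high control.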
SENP6 inh – SENP6 protease inhibition | Q9GZR1 | Recombinant SENP6 catalytic domain, aminoluciferin luminescence | inhibition, % at 10 µM | 330,000 tested, 1.8% active;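 active = inhibition above about 50% at the single tested dose, limit read from the data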;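 note: plate controls were DMSO wells with enzyme for no effect and DMSO wells lacking enzyme for full effect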
SENP8 block-2 – blocks the human protease SENP8; 330,000 tested, 1.2% active; inhibition, % at 10 µM; Q96LD8; purified SENP8, Z-RLRGG-aminoluciferin cleavage, luminescence; AID 2540; in the data active = inhibition above about 50%
Apaf-1 inh conf – Apaf-1 inhibition, single-dose confirmed; 1,800 tested, 25% active; AID 504614; inhibition, % at 20 µM; reconstituted apoptosome, caspase-3 DEVD-Rh110 fluorescence; shares compounds with Apaf1 inhib;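 active = mean inhibition of at least 40% at 20 µM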;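 note: plate controls were DMSO wells for no effect and DEVD-CHO caspase inhibitor control wells for full effect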
Rh110 quench – counter-screen for Apaf-1 inhibitors: fluorescence interference; Rh110 fluorescence interference, quenched caspase reaction; shares compounds with Apaf1 inhib; activation (fluorescence interference), % at 20 µM; 1,800 tested, under 10 active;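 active = signal rise of 40% or more at 20 µM, treated as a fluorescence artifact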
Apaf1 inh interf – counter-screen for Apaf-1 inhibitors: fluorescence interference, dose response | fluorescence interference counterscreen, Apaf-1 assay format | shares compounds with Apaf1 inhib | 460 tested, under 10 active | IC50, µM; call rule not given here
The depositor's hits bear a star; i = inactive; x = not tested or not shown.

SMILES	Apaf1 inhib	SENP7 inh	SENP8 block-1	SENP1 FRET inh	SENP6 inh	SENP8 block-2	Apaf-1 inh conf	Rh110 quench	others
COc1ccc(-c2sc3cc4c(cc3c2-c2ccc(OCCN3CCCCC3)cc2)OCO4)cc1	59*	6	-324	1	x	x	6	9
CCN(CC)C(=O)[C@H]1CC(CC(=O)NCc2cccc(C(F)(F)F)c2)C(=O)N2CCc3c([nH]c4ccccc34)[C@]12C (stereo partly specified)	26	3	0	-2	10	-6	x	x
O=C(Nc1cccc(S(=O)(=O)N2CCCCC2)c1)c1cc(=O)[nH]c2ccccc12	21	-1	-154	-3	-15	-19	x	x
CCC(COC(=O)c1ccccc1)Oc1cc(NCc2ccccc2)c2ncn(C(C)C)c2c1 (stereo unspecified)	69*	0	44*	-30	-9	-5	26	10
O=C(Cc1cccc(C(F)(F)F)c1)OCC(=O)N1CCN(S(=O)(=O)c2ccc(Cl)cc2)CC1	51*	-14	2	3	-22	-8	28	-9
Cc1cc(NC(=O)COC(=O)C2CSC3(C)CCC(=O)N23)ccc1Br (stereo unspecified)	9	2	15	-2	-22	3	x	x
Cc1ccc(OCC(=O)N(Cc2nnc(-c3ccccc3Cl)o2)C2CC2)cc1C	56*	3	-8	-8	-23	-11	49*	9	Apaf1 inh interf=>100
CN(Cc1ccccc1Br)C(=O)CN1C(=O)NC2(CCCCCC2)C1=O	1	8	8	2	-3	-1	x	x
CC1(C(=O)NS(=O)(=O)Cc2ccccc2C(F)(F)F)CCN1C(=O)c1cccc(F)c1 (stereo unspecified)	x	x	14	2	x	x	x	x
COc1ccc(-n2nnnc2C(c2ccccc2OC(F)(F)F)N2CCN(C/C=C/c3ccccc3)CC2)cc1 (stereo unspecified)	x	x	22	1	x	x	x	x
O=C1c2[nH]nc(-c3ccccc3O)c2C(c2cccc(Cl)c2)N1Cc1ccco1 (stereo unspecified)	42*	-7	3	1	-16	-29	34	4
CCOc1ccc(NS(=O)(=O)c2cc(C(=O)NCCCN3CCOCC3)ccc2C)cc1	65*	-9	7	-4	-17	-10	34	7
O=C(NC12CC3CC(CC(C3)C1)C2)c1ccc([N+](=O)[O-])o1	-11	10	27	0	10	6	x	x
CCCCNC(=O)C1(C)CCCCN1C(=O)c1ccc2c(c1)C(C)(C)CCC2(C)C (stereo unspecified)	x	x	7	1	x	x	x	x
O=C1CCN(Cc2ccccc2)C=C1c1ccc(Cl)cc1	47*	3	-3	-1	-7	4	5	4
Cc1ccc(C(O)c2ncc(-c3ccccc3Cl)[nH]2)c(C)c1 (stereo unspecified)	x	x	16	-1	x	x	x	x
Cc1ccc([N+](=O)[O-])cc1/C=N/Nc1nnnn1-c1ccccc1	-36	11	0	4	-17	-5	x	x
O=C1c2ccccc2C(=O)c2c1oc(C(F)(F)F)c2C(=O)c1ccccc1	79*	50	73*	2	77*	59*	85*	1	Apaf1 inh interf=>100
CC(=O)C1=C(c2cccc([N+](=O)[O-])c2)N(C(C)=O)n2c(C)nnc2S1	44*	14	19	1	31	7	40	9
CN1CCN(C(=O)c2ccc(-c3cccs3)s2)CC1	-22	9	-478	-10	6	1	x	x
NC(=O)c1cc(N)ccc1N1CCCCC1	-2	-1	-98	0	5	-1	x	x
CCN1CCN(c2cc(N3CCN(C(=O)c4ccco4)CC3)c3c4c(onc24)-c2ccccc2C3=O)CC1	42*	3	68*	11	10	3	29	7
CN(C)CCNC(=O)C(=O)NCC1OCCN1S(=O)(=O)c1cc(F)ccc1F (stereo unspecified)	47*	-12	10	-4	-5	-2	21	5
Oc1cccc(C=NCc2ccccc2)c1O	82*	17	54*	5	0	14	8	-6
O=C(O)c1cccc(NC(=O)c2ccccc2NC(=O)c2cccs2)c1	x	x	7	2	x	x	x	x
SMILES	Apaf1 inhib	SENP7 inh	SENP8 block-1	SENP1 FRET inh	SENP6 inh	SENP8 block-2	Apaf-1 inh conf	Rh110 quench	others
Cc1nc2oc3ccccc3c(=O)c2cc1C(=O)O	-5	-7	-1	7	7	-4	x	x
O=C(Nc1ccon1)c1ccc2c(c1)OCO2	-16	0	19	2	1	-9	x	x
COC(=O)C1=C(C)N(Cc2ccccc2)C(=NCc2ccccc2)N[C@H]1c1cccc(C(F)(F)F)c1	65*	-4	17	-28	-19	-8	33	15
CC(C)C[C@@H]1CN=C(N)N1C[C@@H]1CCCN1C[C@H](C)N1C[C@@H](Cc2ccccc2)N(CCCC2CCCC2)C1=N	55*	-1	20	0	19	2	5	2
O=C1Nc2ccccc2S/C1=C/c1cccs1	17	-9	-2	-6	-14	-24	x	x
O=C(Nc1ccc(-c2nc3ccc(NC(=O)c4cccs4)cc3[nH]2)cc1)c1cccs1	69*	-11	-96	0	-6	-1	90*	7	Apaf1 inh interf=>100
O=C(NCc1cccs1)c1ccc2nc([C@@H]3O[C@H](CO)[C@H](O)[C@H](O)[C@H]3O)[nH]c2c1	x	x	8	-2	x	x	x	x
CCOc1ccc(-c2cc(C(=O)NCCCn3ccnc3)c3cc(Br)ccc3n2)cc1	42*	2	-374	-1	-7	-3	-1	9
CC1=C(C#N)C(=O)NC1(C)O (stereo unspecified)	x	x	5	-5	x	x	x	x
CC1CN(C(=O)c2cccc(S(=O)(=O)NCc3ccccc3)c2)CC(C)O1 (stereo unspecified)	54*	-2	16	1	-4	-8	35	3
O=C(NNC(=O)c1cccc(S(=O)(=O)Nc2ccccc2F)c1)c1ccncc1	x	x	18	3	x	x	x	x
COc1ccc(-c2csc(C(O)c3ccc(F)cc3)n2)cc1OC (stereo unspecified)	x	x	16	4	x	x	x	x
O=C(OCc1ccc(Cl)cc1)c1cnccn1	3	-11	13	2	-12	-20	x	x
C[C@H]1COC[C@@H](C/C=C/c2ccccc2)N1c1ccccc1	x	x	-27	-9	x	x	x	x
O=C1C(=O)N(CCN2CCOCC2)C(c2ccccc2)/C1=C(\O)c1ccc2c(c1)OCCO2 (stereo unspecified)	50*	-4	-11	1	3	-11	1	5
COC(=O)CCC(=O)OC1(C)C(=O)C2=CN(CC3CC3)C(c3ccc(OC)cc3)=CC2=C(Br)C1=O (stereo unspecified)	66*	4	-40	-69	31	9	64*	6	Apaf1 inh interf=>100
